Measured values from ChEMBL document CHEMBL1132620, “Piperazine imidazo[1,5-a]quinoxaline ureas as high-affinity GABAA ligands of dual functionality” (J Med Chem, 1999).
Active and inactive are the calls of the source. No cut-off for these calls is given here.

Columns and labels:
[1] = tested on: Mus musculus; assay: In vivo efficacy was evaluated for their ability to antagonize metrazole induced clonic convulsants in rat after ip injection.
[2] = tested on: Mus musculus; assay: In vivo efficacy is evaluated by percent control of cerebellar GMP content in CF1 mice and result is expressed as crebrellar GMP levels in (drug+stress) treated mice and mice under stress.; format: functional
Procedure, shortened: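 Male CF-1 mice dosed orally in vehicle 122 (controls get vehicle, 1 mL/100 g), then given electric footshock stress. Killed 30 min after dosing. Cerebellum homogenized in 10 volumes of 1% perchloric acid, kept 30 min on ice, boiled 5 min, spun 17000g for 20 min. cGMP measured by radioimmunoassay. Expressed as % of the (drug + stress)/stress response versus vehicle-shock controls.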

[3] = species: Mus musculus; assay: Compound was evaluated for their ability to antagonize the muscle relaxation effects of benzodiazepine full agonist, triazolam.
[4] = Total plasma clearance Clp was determined for the compound after iv dose of 5.06 mg/kg in rats; format: ADME, organism-based; set-up: dose 5.06 mg/kg, route intravenous; details: rat, read-out: Clp (converted)
[5] = Area under curve was determined for the compound after iv dose of 5.06 in rats; format: ADME, organism-based; details: rat, in vivo
[6] = Area under curve was determined for the compound after po dose of 5.01 mg/kg in rats; format: ADME, organism-based; set-up: dose 5.01 mg/kg, route oral; details: rat, in vivo
[7] = Maximum serum concentration was determined for the compound after po dose of 5.01 mg/kg in rats; format: ADME, organism-based; set-up: dose 5.01 mg/kg, route oral; details: rat
[8] = Oral bioavailability at a dose of 5.01 mg/kg in rats; format: ADME, organism-based; details: rat, in vivo
[9] = Time at which Cmax was reached was determined for the compound after po dose of 5.01 mg/kg in rats; format: ADME, organism-based; set-up: dose 5.01 mg/kg, route oral; details: rat, in vivo
Procedure, shortened: (§1)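 Male Sprague–Dawley rats dosed orally with compound in a solution formulation, n = 3–4 per compound; serum drug concentrations measured over time, lower limit of quantitation 50 ng/mL. Tmax reported as the range of observed values across animals.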

[10] = Half-life after iv dose of 5.06 mg/kg in rats; format: ADME, organism-based; set-up: dose 5.06 mg/kg, route intravenous; details: rat, in vivo
[11] = Half-life after po dose of 5.01 mg/kg in rats; format: ADME, organism-based; set-up: dose 5.01 mg/kg, route oral; details: rat, in vivo
[12] = target: T1, GABA-A receptor; anion channel (Rattus norvegicus) (UniProt O09028+P15431+P18506+P18508+P19969+P20236+P23574+P23576+P28471+P28473+P30191+P62813+P63079+P63138+Q91ZM7+Q9ES14); assay: (§2) Displacement of [3H]flunitrazepam from GABA-A benzodiazepine receptor of rat cortical membranes; format: cell membranes; set-up: concentration or dose not given beside the values; details: Membrane, concentration not given here
Procedure, shortened: (§3)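 Rat membranes incubated 60 min at 4 °C with [3H]flunitrazepam, 50 µg membrane protein and graded test drug in 200 µL containing NaCl, 10 mM Hepes/Tris pH 7.4 and 1 mM MgCl2; bound ligand separated by rapid filtration on GF/B; mean affinity, SE ≤10% of mean.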

[13] = target: GABA-A receptor; anion channel; assay: as §2; format: cell membranes, Membrane; procedure, shortened: as §3
[14] = target: T1, GABA-A receptor; anion channel (Rattus norvegicus); assay: Shift in [35S]TBPS binding to GABA-A Benzodiazepine receptor of rat brain membrane
[15] = target: T2, GABA-A receptor; alpha-1/beta-2/gamma-2 (Homo sapiens) (UniProt P14867+P47870+P18507); assay: (§4) In vitro GABA-mediated chloride current in A293 cells expressing GABA-A benzodiazepine receptor alpha-1-beta-2-gamma-2 subunits at 5 uM; format: functional, cell-based; details: HEK293
[16] = species: Mus musculus; assay: Ability to antagonize the muscle relaxation effect in mice caused by a benzodiazepine full agonist, triazolam.; format: functional
Procedure, shortened: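 Muscle relaxation induced by triazolam; test compound and triazolam given separately, traction scored 30 min after dosing; ED50 for blocking the relaxant effect.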

[17] = tested on: Mus musculus; assay: In vivo efficacy is evaluated by percent control of cerebellar GMP levels in (drug+stress) treated mice/mice under stress; format: functional; set-up: concentration or dose not given beside the values
Procedure, shortened: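 Male CF-1 mice given drug orally in vehicle 122 before electric footshock stress, controls given vehicle (1 mL/100 g); killed 30 min after treatment; cerebellum homogenized in 1% perchloric acid, iced 30 min, boiled 5 min, spun 17000g 20 min; supernatant cGMP by radioimmunoassay, expressed as % of stress control.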

[18] = tested on: Mus musculus; assay: In vivo acute electroshock physical dependence activity in mice; Inactive; format: functional, organism-based
[19] = tested on: Rattus norvegicus; assay: In vivo efficacy evaluated for ability to antagonize metrazole induced clonic convulsions in rat after ip injection; format: functional
[20] = tested on: Rattus norvegicus; assay: Mean number of shocks produced by CDPZ in rats at a dose of 12 mg/kg was determined by vogel's punished licking assay; format: functional
Procedure, shortened: (§5)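 Vogel punished licking test in rats; number of shocks accepted recorded per dose group (n 6–10); each dose compared with the 0 mg/kg group of the same experiment by Wilcoxon rank sum test.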

[21] = tested on: Rattus norvegicus; assay: Mean number of shocks produced by the compound in rats at a dose of 0 mg/kg was determined by vogel's punished licking assay; format: functional; procedure, shortened: as §5
[22] = tested on: Rattus norvegicus; assay: Mean number of shocks produced by the compound in rats at a dose of 0.3 mg/kg was determined by vogel's punished licking assay; format: functional; procedure, shortened: as §5
[23] = tested on: Rattus norvegicus; assay: Mean number of shocks produced by the compound in rats at a dose of 1 mg/kg was determined by vogel's punished licking assay; format: functional; procedure, shortened: as §5
[24] = tested on: Rattus norvegicus; assay: Mean number of shocks produced by the compound in rats at a dose of 10 mg/kg was determined by vogel's punished licking assay; format: functional; procedure, shortened: as §5
[25] = tested on: Rattus norvegicus; assay: Mean number of shocks produced by the compound in rats at a dose of 3 mg/kg was determined by vogel's punished licking assay; format: functional; procedure, shortened: as §5
[26] = target: T2, GABA-A receptor; alpha-1/beta-2/gamma-2 (Homo sapiens); assay: as §4; format: functional, cell-based; details: HEK293; remark: listed apart in the source
[27] = target: T1, GABA-A receptor; anion channel (Rattus norvegicus); assay: Inhibition of [35S]TBPS binding to GABA-A Benzodiazepine receptor of rat brain membranes; format: cell membranes; details: Membrane
[28] = tested on: Mus musculus; assay: In vivo acute electroshock physical dependence activity in mice; Not active.; format: functional, organism-based
[29] = Area under the curve was determined for the compound after iv dose of 4.97 mg/kg in rats; format: ADME, organism-based; set-up: dose 4.97 mg/kg, route intravenous; details: rat, in vivo
[30] = Total plasma clearance was determined for the compound after iv dose of 4.97 mg/kg in rats; format: ADME, organism-based; set-up: dose 4.97 mg/kg, route intravenous; details: rat, read-out: Clp (converted)
[31] = Area under curve was determined for the compound after po dose of 5.03 mg/kg in rats; format: ADME, organism-based; set-up: dose 5.03 mg/kg, route oral; details: rat, in vivo
[32] = Maximum serum concentration was determined for the compound after po dose of 5.03 mg/kg in rats; format: ADME, organism-based; set-up: dose 5.03 mg/kg, route oral; details: rat
[33] = Oral bioavailability at a dose of 5.03 mg/kg in rats; format: ADME, organism-based; details: rat, in vivo
[34] = Time at which Cmax was reached was determined for the compound after po dose of 5.03 mg/kg in rats; format: ADME, organism-based; set-up: dose 5.03 mg/kg, route oral; details: rat, in vivo; procedure, shortened: as §1
[35] = half-life after po dose of 5.03 mg/kg in rats; format: ADME, organism-based; set-up: dose 5.03 mg/kg, route oral; details: rat, in vivo
[36] = target: GABA A receptor alpha-3/beta-2/gamma-2 (Homo sapiens) (UniProt P47870+P18507+P34903); assay: In vitro GABA-mediated chloride current in A293 cells expressing GABA-A benzodiazepine receptor alpha-3-beta-2-gamma-2 subunits at 5 uM; format: functional, cell-based; details: HEK293
[37] = Half-life after iv dose of 4.97 mg/kg in rats; format: ADME, organism-based; set-up: dose 4.97 mg/kg, route intravenous; details: rat, in vivo

Row | Compound | inhibition [12] | Ki [13] | Shift [14] | Change in Cl- current [15] | ED50 [16] | Control [17] | ED50 [19] | Mean no. of shocks [20] | Mean no. of shocks [21] | Mean no. of shocks [22] | Mean no. of shocks [23] | Mean no. of shocks [24] | Mean no. of shocks [25] | Acute electroshock activity [28] | also measured
1 | CN1C(=O)CN=C(c2ccccc2)c2cc(Cl)ccc21 [DIAZEPAM] | – | – | – | – | – | – | – | – | – | – | – | – | – | – | ED50 [1]: 0.5 mg/kg; Control [2]: 0.44%; ED50 [3]: > 30 mg/kg
2 | C[C@H]1CN(C(=O)N2Cc3c(C(=O)OC(C)(C)C)ncn3-c3ccc(Cl)cc32)C[C@H](C)N1 | 45% | 16.7 nM | 0.37 | 0.4 | > 30 mg/kg | 69% | 7.4 mg/kg | 14.8 | 3.3 | 3.9 | 5.2 | 8.8 | 5.6 | – | clearance [4]: 17.8 mL/min/kg; AUC [5]: 5010 ng·h/mL; AUC [6]: 2620 ng·h/mL; Cmax [7]: 660 ng/mL; bioavailability [8]: 54%; Tmax [9]: 0.25 h; half-life [10]: 1.5 h; half-life [11]: 2.4 h; Acute electroshock activity [18]: inactive; Change in Cl- current [26]: 1.05
3 | CC(C)(C)OC(=O)c1ncn2c1CN(C(=O)N1CCCCC1)c1ccccc1-2 | 44% | 1.35 nM | – | 0 | 4 mg/kg | 91% | > 50 mg/kg | – | – | – | – | – | – | inactive | Shift [27]: 0.08
4 | C[C@@H]1CN(C(=O)N2Cc3c(C(=O)OC(C)(C)C)ncn3-c3ccc(C(F)(F)F)cc32)C[C@H](C)N1 | 52% | 32.4 nM | 0.31 | 0.5 | > 30 mg/kg | 36% | 21 mg/kg | 23 | 4.9 | 4.6 | 4.9 | 7.9 | 6.4 | inactive | AUC [29]: 7470 ng·h/mL; clearance [30]: 12.2 mL/min/kg; AUC [31]: 6430 ng·h/mL; Cmax [32]: 1160 ng/mL; bioavailability [33]: 84%; Tmax [34]: 1 h; half-life [35]: 2.7 h; Change in Cl- current [36]: 0.1; half-life [37]: 2.4 h
